According to ChEMBL document CHEMBL1275251, “Mutant selection window and characterization of allelic diversity for ciprofloxacin-resistant mutants of Rhodococcus equi” (Antimicrob Agents Chemother, 2010):
≈ marks a conversion by molar mass, not a printed value. Calls of active or inactive are those of the source. The rule behind the calls is not given here.

What was measured:
Prescottella equi [1] = experiment: Antibacterial activity against Rhodococcus equi W5234 harboring GyrA Ser83Ile mutation selected on 8 ug/ml of compound treated culture by broth microdilution method; assay type: functional; details: Rhodococcus (subgen. Prescottella) equi
Summary of the method: (§1)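 Mutants were selected by plating at least 1 × 10^10 cells, grown 48 h at 35°C in brain heart infusion broth, on ciprofloxacin-containing Columbia blood agar base for 4 days at 35°C. Each was confirmed by two passages at the selecting concentration and one drug-free passage. MIC was then read by broth microdilution in cation-supplemented Mueller-Hinton broth per CLSI M24-A. Each experiment was done twice.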

Prescottella equi [2] = experiment: Antibacterial activity against Rhodococcus equi ATCC 6939T harboring GyrA Asp87Gly mutation selected on 4 ug/ml of compound treated culture by broth microdilution method; assay type: functional; details: Rhodococcus (subgen. Prescottella) equi; summary of the method: as §1
Prescottella equi [3] = experiment: Antibacterial activity against Rhodococcus equi W5234 harboring GyrA Asp87Gly mutation selected on 8 ug/ml of compound treated culture by broth microdilution method; assay type: functional, organism-based; summary of the method: as §1
Prescottella equi [4] = experiment: Antibacterial activity against Rhodococcus equi W5234 harboring GyrA Ser83Arg mutation selected on 8 ug/ml of compound treated culture by broth microdilution method; assay type: functional; details: Rhodococcus (subgen. Prescottella) equi; summary of the method: as §1
Prescottella equi [5] = experiment: Antibacterial activity against Rhodococcus equi W5234 harboring GyrA Ser83Ile mutation selected on 16 ug/ml of compound treated culture by broth microdilution method; assay type: functional, organism-based; summary of the method: as §1
Prescottella equi [6] = experiment: Antibacterial activity against Rhodococcus equi W5234 harboring GyrA Asp87Asn mutation selected on 4 ug/ml of compound treated culture by broth microdilution method; assay type: functional; details: Rhodococcus (subgen. Prescottella) equi; summary of the method: as §1
Prescottella equi [7] = experiment: Antibacterial activity against Rhodococcus equi W5234 selected on 8 ug/ml of compound treated culture by broth microdilution method; assay type: functional; details: Rhodococcus (subgen. Prescottella) equi; summary of the method: as §1
Prescottella equi [8] = experiment: Antibacterial activity against Rhodococcus equi ATCC 6939T harboring GyrA Asp87Asn mutation selected on 6 ug/ml of compound treated culture by broth microdilution method; assay type: functional; details: Rhodococcus (subgen. Prescottella) equi; summary of the method: as §1
Prescottella equi [9] = experiment: Antibacterial activity against Rhodococcus equi W5234 harboring GyrA Asp87Tyr mutation selected on 4 ug/ml of compound treated culture by broth microdilution method; assay type: functional; details: Rhodococcus (subgen. Prescottella) equi; summary of the method: as §1
Prescottella equi [10] = experiment: Antibacterial activity against Rhodococcus equi W5234 harboring GyrA Asp87His mutation selected on 6 ug/ml of compound treated culture by broth microdilution method; assay type: functional; details: Rhodococcus (subgen. Prescottella) equi; summary of the method: as §1
Prescottella equi [11] = experiment: Antibacterial activity against Rhodococcus equi W5234 selected on 2 ug/ml of compound treated culture by broth microdilution method; assay type: functional; details: Rhodococcus (subgen. Prescottella) equi; summary of the method: as §1
Prescottella equi [12] = experiment: Antibacterial activity against Rhodococcus equi ATCC 6939T harboring GyrB Asn464Asp mutation selected on 1 ug/ml of compound treated culture by broth microdilution method; assay type: functional, organism-based; summary of the method: as §1
Prescottella equi [13] = experiment: Antibacterial activity against Rhodococcus equi ATCC 6939T harboring GyrA Ser83Ile mutation selected on 8 ug/ml of compound treated culture by broth microdilution method; assay type: functional; details: Rhodococcus (subgen. Prescottella) equi; summary of the method: as §1
Prescottella equi [14] = experiment: Antibacterial activity against Rhodococcus equi W5234 harboring GyrA Ser83Ile mutation selected on 12 ug/ml of compound treated culture by broth microdilution method; assay type: functional; details: Rhodococcus (subgen. Prescottella) equi; summary of the method: as §1
Prescottella equi [15] = experiment: Antibacterial activity against Rhodococcus equi W5234 isolated from HIV-positive patient; assay type: functional; details: Rhodococcus (subgen. Prescottella) equi
Summary of the method: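 Cells grown 48 h at 35°C with shaking in brain heart infusion broth, then resuspended. MIC by broth microdilution in cation-supplemented Mueller-Hinton broth per CLSI M24-A. For MIC99 and MPC, ≥1 × 10^10 cells were plated on Columbia blood agar base containing a range of ciprofloxacin concentrations and incubated 4 days at 35°C. Resistant-colony fraction relative to CFU on drug-free plates was plotted against concentration. Run twice.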

Prescottella equi [16] = experiment: Antibacterial activity against Rhodococcus equi W5234 harboring GyrA Ser83Ile mutation selected on 4 ug/ml of compound treated culture by broth microdilution method; assay type: functional; details: Rhodococcus (subgen. Prescottella) equi; summary of the method: as §1
Prescottella equi [17] = experiment: Antibacterial activity against Rhodococcus equi W5234 harboring GyrA Ser83Arg mutation selected on 2 ug/ml of compound treated culture by broth microdilution method; assay type: functional; details: Rhodococcus (subgen. Prescottella) equi; summary of the method: as §1
Prescottella equi [18] = experiment: Antibacterial activity against Rhodococcus equi ATCC 6939T harboring GyrA Asp87Asn mutation selected on 8 ug/ml of compound treated culture by broth microdilution method; assay type: functional; details: Rhodococcus (subgen. Prescottella) equi; summary of the method: as §1
Prescottella equi [19] = experiment: Antibacterial activity against Rhodococcus equi ATCC 6939T selected on 4 ug/ml of compound treated culture by broth microdilution method; assay type: functional; details: Rhodococcus (subgen. Prescottella) equi; summary of the method: as §1
Prescottella equi [20] = experiment: Antibacterial activity against Rhodococcus equi W5234 selected on 4 ug/ml of compound treated culture by broth microdilution method; assay type: functional; details: Rhodococcus (subgen. Prescottella) equi; summary of the method: as §1
Prescottella equi [21] = experiment: Antibacterial activity against Rhodococcus equi ATCC 6939T harboring GyrA Asp87His mutation selected on 6 ug/ml of compound treated culture by broth microdilution method; assay type: functional; details: Rhodococcus (subgen. Prescottella) equi; summary of the method: as §1
Prescottella equi [22] = experiment: Antibacterial activity against Rhodococcus equi ATCC 6939T selected on 1 ug/ml of compound treated culture by broth microdilution method; assay type: functional; details: Rhodococcus (subgen. Prescottella) equi; summary of the method: as §1
Prescottella equi [23] = experiment: Antibacterial activity against Rhodococcus equi W5234 harboring GyrA Asp87Asn mutation selected on 6 ug/ml of compound treated culture by broth microdilution method; assay type: functional, organism-based; summary of the method: as §1
Prescottella equi [24] = experiment: Antibacterial activity against Rhodococcus equi ATCC 6939T harboring GyrA Asp87Gly mutation selected on 8 ug/ml of compound treated culture by broth microdilution method; assay type: functional; details: Rhodococcus (subgen. Prescottella) equi; summary of the method: as §1
Prescottella equi [25] = experiment: Antibacterial activity against Rhodococcus equi W5234 harboring GyrA Asp87Gly mutation selected on 4 ug/ml of compound treated culture by broth microdilution method; assay type: functional, organism-based; summary of the method: as §1

`O=C(O)c1cn(C2CC2)c2cc(N3CCNCC3)c(F)cc2c1=O` [CIPROFLOXACIN] was tested, and the MIC (Prescottella equi [1]) was 32 µg/mL (≈ 96.6 µM), the MIC (Prescottella equi [2]) was 8 µg/mL (≈ 24.1 µM) and the MIC (Prescottella equi [3]) was “inactive”. The MIC (Prescottella equi [4]) was 32 µg/mL (≈ 96.6 µM), the MIC (Prescottella equi [5]) was “inactive” and the MIC (Prescottella equi [6]) was 16 µg/mL (≈ 48.3 µM). The MIC (Prescottella equi [7]) was 16 µg/mL (≈ 48.3 µM), the MIC (Prescottella equi [8]) was 16 µg/mL (≈ 48.3 µM) and the MIC (Prescottella equi [9]) was 8 µg/mL (≈ 24.1 µM). The MIC (Prescottella equi [10]) was 16 µg/mL (≈ 48.3 µM), the MIC (Prescottella equi [11]) was 2 µg/mL (≈ 6.04 µM) and the MIC (Prescottella equi [12]) was “inactive”. It also gave an MIC (Prescottella equi [13]) of 32 µg/mL (≈ 96.6 µM), an MIC (Prescottella equi [14]) of 64 µg/mL (≈ 193 µM) and an MIC (Prescottella equi [15]) of 0.5 µg/mL (≈ 1.51 µM). The MIC (Prescottella equi [16]) was 32 µg/mL (≈ 96.6 µM), the MIC (Prescottella equi [17]) was 8 µg/mL (≈ 24.1 µM) and the MIC (Prescottella equi [18]) was 32 µg/mL (≈ 96.6 µM). The MIC (Prescottella equi [19]) was 4 µg/mL (≈ 12.1 µM), the MIC (Prescottella equi [20]) was 8 µg/mL (≈ 24.1 µM) and the MIC (Prescottella equi [21]) was 16 µg/mL (≈ 48.3 µM). For the same molecule, the MIC (Prescottella equi [22]) was 1 µg/mL (≈ 3.02 µM), the MIC (Prescottella equi [23]) was “inactive” and the MIC (Prescottella equi [24]) was 16 µg/mL (≈ 48.3 µM). The MIC (Prescottella equi [25]) was “inactive”.
